ChEMBL document CHEMBL1152984, “Design, synthesis, and structure-activity relationships of benzophenone-based tetraamides as novel antibacterial agents” (J Med Chem, 2009)
≈ marks a conversion by molar mass, not a printed value. Calls of active or inactive are those of the source. No cut-off for these calls is given here.

Key:
Nucleic Acid [1] = experiment: Binding affinity to DNA AT hairpin (5'-CGAAAAACAAAAAGTTTTTCG- 3') oligonucleotide by ethidium bromide displacement assay; format: nucleic-acid assay
Procedure, shortened: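 DNA binding: ethidium bromide (4.0 μM) and AT hairpin (8.0 μM) in 0.1 M Tris-HCl with 25 mM NaCl, pH 7.0, were titrated with compound. Fluorescence (ex 545, em 595 nm) was read after 5 min and corrected for volume. K = K_EB[E]/[agent], where [agent] is the concentration that lowers fluorescence by 50%.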

Staphylococcus aureus [2] = experiment: Antibacterial activity against methicillin-resistant Staphylococcus aureus; format: functional
Staphylococcus aureus [3] = experiment: Antibacterial activity against vancomycin-resistant Staphylococcus aureus; format: functional
Staphylococcus aureus [4] = experiment: Antibacterial activity against Staphylococcus aureus ATCC 29213 assessed as inhibition of lipid synthesis at 8 times MIC treated 5 mins before [3H]glycerol challenge measured after 60 mins by [3H]glycerol incorporation assay; format: functional, organism-based
Procedure, shortened: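 S. aureus at early exponential phase, 0.1 mL cells in triplicate tubes with agent (0.25-4.0 μg/mL) or cerulenin control. Pre-incubated 5 min at room temperature before adding [3H]glycerol at 0.5 μCi. After centrifugation, the organic phase was dried and counted by liquid scintillation.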

Staphylococcus aureus [5] = experiment: Antibacterial activity against Staphylococcus aureus ATCC 29213 assessed as inhibition of protein synthesis at 8 times MIC treated 5 mins before [3H]leucine challenge measured after 30 mins by [3H]leucine incorporation assay; format: functional, organism-based
Procedure, shortened: (§1)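 Cells were added to triplicate wells with compound (0.25-4.0 μg/mL), with 5% DMSO as the no-drug control; protein-synthesis reactions used M9 minimal medium. After 5 min at room temperature, 0.5-1.0 μCi of [3H]thymidine, uridine, N-acetylglucosamine or leucine was added. Reactions ran 15-30 min (60 min for cell wall). Cold-TCA precipitates were filtered, washed and scintillation-counted.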

Staphylococcus aureus [6] = experiment: Antibacterial activity against Staphylococcus aureus ATCC 29213 assessed as inhibition of DNA synthesis at 8 times MIC treated 5 mins before [3H]thymidine challenge measured after 30 mins by [3H]thymidine incorporation assay; format: functional, organism-based; procedure, shortened: as §1
Staphylococcus aureus [7] = experiment: Antibacterial activity against glycopeptide-intermediate Staphylococcus aureus; format: functional
Nucleic Acid [8] = experiment: Binding affinity to Escherichia coli DNA at 25 to 200 ug/mL by Hoescht dye competition assay; format: nucleic-acid assay
Enterococcus = experiment: Antibacterial activity against vancomycin-resistant Enterococcus; format: functional
CHO = experiment: Cytotoxicity against CHO cells assessed as cell viability at 25 to 100 times MIC after 24 hrs by MTS assay; format: cell-based, Cricetulus griseus; settings: chinese hamster
Procedure, shortened: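 CHO cells in RPMI-1640 were seeded at 5000 cells/well, allowed to attach overnight, then exposed to 25, 50 and 100 mg/L for 24 h. MTS was added for 120 min and absorbance read at 505 nm. Results are % versus untreated controls (with or without 5% DMSO), from at least three experiments.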

Staphylococcus aureus [9] = experiment: Antibacterial activity against Staphylococcus aureus assessed as depolarization at […] measured for 60 mins by fluorescence spectrophotometer relative to nisin; format: functional, organism-based
Procedure, shortened: (§2)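 Cells were loaded with 0.4 μM diSC3(5) for 1 h at 37 °C, then KCl was added. After compound addition in a stirred cuvette at 37 °C, fluorescence (ex 622, em 670 nm) was followed for 60 min. Cells plus dye gave the background; the change was expressed as % of the nisin control (100%).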

Escherichia coli = experiment: Antibacterial activity against Escherichia coli; format: functional
Nucleic Acid [10] = experiment: Binding affinity to Staphylococcus aureus DNA at 25 to 200 ug/mL by Hoescht dye competition assay; format: nucleic-acid assay
Procedure, shortened: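 Compounds at 25, 50, 100, 150 and 200 mg/L were added in triplicate, and the drop in emission at 461 nm was measured against Hoechst-stained untreated cells.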

Staphylococcus aureus [11] = experiment: Antibacterial activity against Staphylococcus aureus assessed as depolarization at 32 mg/L measured for 60 mins by fluorescence spectrophotometer relative to nisin; format: functional, organism-based; procedure, shortened: as §2
Staphylococcus aureus [12] = experiment: Antibacterial activity against Staphylococcus aureus ATCC 29213 assessed as inhibition of RNA synthesis at 8 times MIC treated 5 mins before [3H]uridine challenge measured after 30 mins by [3H]uridine incorporation assay; format: functional, organism-based; procedure, shortened: as §1
Staphylococcus aureus [13] = experiment: Antibacterial activity against Staphylococcus aureus ATCC 29213 assessed as inhibition of cell wall synthesis at 8 times MIC treated 5 mins before [3H]N-acetylglucosamine challenge measured after 30 mins by [3H]N-acetylglucosamine incorporation assay; format: functional, organism-based
Procedure, shortened: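 Culture added to triplicate wells with agent (0.25-4.0 μg/mL) or 5% DMSO no-drug control. Pre-incubated 5 min at room temperature, then [3H]N-acetylglucosamine at 0.5-1.0 μCi. Stopped with cold 5% TCA and held 30 min on ice. Precipitate filter-collected, washed, and scintillation counted. Vancomycin was the positive control.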

Staphylococcus aureus [14] = experiment: Antibacterial activity against Staphylococcus aureus ATCC 29213 assessed as inhibition of lipid synthesis at 0.5 to 8 times MIC treated 5 mins before [3H]glycerol challenge measured after 60 mins by [3H]glycerol incorporation assay; format: functional, organism-based
Procedure, shortened: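 Lipid synthesis: early-exponential S. aureus was mixed in triplicate with compound (0.25-4.0 μg/mL) or cerulenin. After 5 min at room temperature, [3H]glycerol (0.5 μCi) was added. Mixtures were centrifuged, and the organic phase was dried and counted by liquid scintillation.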

Staphylococcus aureus [15] = experiment: Antibacterial activity against Staphylococcus aureus ATCC 29213 assessed as inhibition of RNA synthesis at 0.5 to 8 times MIC treated 5 mins before [3H]uridine challenge measured after 30 mins by [3H]uridine incorporation assay; format: functional, organism-based; procedure, shortened: as §1
Staphylococcus aureus [16] = experiment: Antibacterial activity against Staphylococcus aureus ATCC 29213 assessed as inhibition of protein synthesis at 0.5 to 8 times MIC treated 5 mins before [3H]leucine challenge measured after 30 mins by [3H]leucine incorporation assay; format: functional, organism-based; procedure, shortened: as §1
Staphylococcus aureus [17] = experiment: Antibacterial activity against Staphylococcus aureus ATCC 29213 assessed as inhibition of DNA synthesis at 0.5 to 8 times MIC treated 5 mins before [3H]thymidine challenge measured after 30 mins by [3H]thymidine incorporation assay; format: functional, organism-based; procedure, shortened: as §1
Staphylococcus aureus [18] = experiment: Antibacterial activity against Staphylococcus aureus assessed as depolarization at 4 mg/L measured for 60 mins by fluorescence spectrophotometer relative to nisin; format: functional, organism-based; procedure, shortened: as §2
Staphylococcus aureus [19] = experiment: Antibacterial activity against Staphylococcus aureus ATCC 29213 assessed as inhibition of cell wall synthesis at 0.5 to 8 times MIC treated 5 mins before [3H]N-acetylglucosamine challenge measured after 30 mins by [3H]N-acetylglucosamine incorporation assay; format: functional, organism-based

| SMILES | Ka (Nucleic Acid [1]) [×10⁶ /M] | MIC (Staphylococcus aureus [2]) [µg/mL] | MIC (Staphylococcus aureus [3]) [µg/mL] | other results |
| --- | --- | --- | --- | --- |
| Cn1cc(NC(=O)c2ccccc2)cc1C(=O)NCCN1CCCCC1 | 0.173 | > 32 | > 32 | – |
| C/C=C/C/C=C/CCC(=O)[C@H]1O[C@H]1C(N)=O | – | – | – | Activity (Staphylococcus aureus [4]): Active |
| Cn1cc(NC(=O)CCCCCCCCCCCC(=O)Nc2cc(C(=O)NCCN3CCCCC3)n(C)c2)cc1C(=O)NCCN1CCCCC1 | 0.0125 | > 32 | > 32 | – |
| Cn1cc(NC(=O)c2ccc(C(=O)c3ccccc3)cc2)cc1C(=O)NCCN1CCCC1 | 0.106 | – | – | – |
| Cn1cc(NC(=O)c2ccc(C(O)c3ccc(C(=O)Nc4cc(C(=O)NCCN5CCCCC5)n(C)c4)cc3)cc2)cc1C(=O)NCCN1CCCCC1 | 0.0098 | > 32 | > 32 | – |
| CN(C)c1ccc(NC(=O)c2nc(NC(=O)c3ccc(C(=O)c4ccc(C(=O)Nc5cn(C)c(C(=O)Nc6ccc(N(C)C)cc6)n5)cc4)cc3)cn2C)cc1 | – | > 32 | > 32 | – |
| Cn1cc(NC(=O)c2ccc(C(O)c3ccc(C(=O)Nc4cc(C(=O)NCCN5CCCC5)n(C)c4)cc3)cc2)cc1C(=O)NCCN1CCCC1 | 0.175 | > 32 | > 32 | – |
| CC(=O)NC[C@H]1CN(c2ccc(N3CCOCC3)c(F)c2)C(=O)O1 | – | – | – | Activity (Staphylococcus aureus [5]): Active |
| O=C(O)c1cn(C2CC2)c2cc(N3CCNCC3)c(F)cc2c1=O | – | – | – | Activity (Staphylococcus aureus [6]): Active |
| Cn1cc(NC(=O)c2ccc(C(=O)c3ccc(C(=O)Nc4cn(C)c(C(=O)NCCN5CCCC5)n4)cc3)cc2)nc1C(=O)NCCN1CCCC1 | – | 32 (≈ 45.1 µM) | 32 (≈ 45.1 µM) | – |
| Cn1cc(NC(=O)c2ccc(C(=O)c3ccc(C(=O)Nc4cc(C(=O)NCCN5CCCC5)n(C)c4)cc3)cc2)cc1C(=O)NCCN1CCCC1 | 0.679 | 1 (≈ 1.41 µM) | 2 (≈ 2.83 µM) | MIC (Staphylococcus aureus [7]): 0.5 µg/mL (≈ 0.707 µM); Activity (Nucleic Acid [8]): Active; MIC (Enterococcus): 4 µg/mL (≈ 5.66 µM); Activity (CHO): Not Active; Activity (Staphylococcus aureus [9]): Active; MIC (Escherichia coli): 16 µg/mL (≈ 22.6 µM); Activity (Nucleic Acid [10]): Active |
| Cn1cc(NC(=O)c2ccc(Cc3ccc(C(=O)Nc4cc(C(=O)NCCN5CCCC5)n(C)c4)cc3)cc2)cc1C(=O)NCCN1CCCC1 | 0.154 | > 32 | > 32 | – |
| Cn1cc(NC(=O)CCCCCCCCCCCC(=O)Nc2cc(C(=O)NCCN3CCCC3)n(C)c2)cc1C(=O)NCCN1CCCC1 | 0.021 | > 32 | > 32 | Activity (Staphylococcus aureus [11]): inactive |
| CO[C@H]1/C=C/O[C@@]2(C)Oc3c(C)c(O)c4c(O)c(c(/C=N/N5CCN(C)CC5)c(O)c4c3C2=O)NC(=O)/C(C)=C\C=C\[C@H](C)[C@H](O)[C@@H](C)[C@@H](O)[C@@H](C)[C@H](OC(C)=O)[C@@H]1C | – | – | – | Activity (Staphylococcus aureus [12]): Active |
| CN(C)CCCNC(=O)c1cc(NC(=O)c2ccc(C(=O)c3ccc(C(=O)Nc4cc(C(=O)NCCCN(C)C)n(C)c4)cc3)cc2)cn1C | 1 | 8 (≈ 11.7 µM) | 16 (≈ 23.4 µM) | MIC (Staphylococcus aureus [7]): 8 µg/mL (≈ 11.7 µM) |
| Cn1cc(NC(=O)c2ccc(C(=O)c3ccc(C(=O)Nc4cc(C(=O)NCCN5CCOCC5)n(C)c4)cc3)cc2)cc1C(=O)NCCN1CCOCC1 | – | 4 (≈ 5.41 µM) | 8 (≈ 10.8 µM) | – |
| CN(C)c1ccc(NC(=O)c2cc(NC(=O)c3ccc(C(=O)c4ccc(C(=O)Nc5cc(C(=O)Nc6ccc(N(C)C)cc6)n(C)c5)cc4)cc3)cn2C)cc1 | 0.391 | > 32 | > 32 | – |
| CN1CCN(CCCNC(=O)c2cc(NC(=O)c3ccc(C(=O)c4ccc(C(=O)Nc5cc(C(=O)NCCCN6CCN(C)CC6)n(C)c5)cc4)cc3)cn2C)CC1 | 0.108 | > 32 | > 32 | Activity (Nucleic Acid [8]): inactive; Activity (Nucleic Acid [10]): inactive |
| Cn1cc(NC(=O)c2ccc(Cc3ccc(C(=O)Nc4cc(C(=O)NCCN5CCCCC5)n(C)c4)cc3)cc2)cc1C(=O)NCCN1CCCCC1 | 0.0238 | > 32 | > 32 | – |
| CN[C@H](CC(C)C)C(=O)N[C@H]1C(=O)N[C@@H](CC(N)=O)C(=O)N[C@H]2C(=O)N[C@H]3C(=O)N[C@H](C(=O)N[C@H](C(=O)O)c4cc(O)cc(O)c4-c4cc3ccc4O)[C@H](O)c3ccc(c(Cl)c3)Oc3cc2cc(c3O[C@@H]2O[C@H](CO)[C@@H](O)[C@H](O)[C@H]2O[C@H]2C[C@](C)(N)[C@H](O)[C@H](C)O2)Oc2ccc(cc2Cl)[C@H]1O | – | – | – | Activity (Staphylococcus aureus [13]): Active |
| Cn1cc(NC(=O)c2ccc(C(=O)c3ccc(C(=O)Nc4cn(C)c(C(=O)NCCN5CCCCC5)n4)cc3)cc2)nc1C(=O)NCCN1CCCCC1 | – | 4 (≈ 5.43 µM) | 8 (≈ 10.9 µM) | Activity (Nucleic Acid [8]): Active; Activity (Nucleic Acid [10]): Active |
| Cn1cc(NC(=O)c2ccccc2)cc1C(=O)NCCN1CCCC1 | 0.11 | > 32 | > 32 | – |
| Cn1cc(NC(=O)c2ccc(C(=O)c3ccc(C(=O)Nc4cn(C)c(C(=O)NCCN5CCOCC5)n4)cc3)cc2)nc1C(=O)NCCN1CCOCC1 | – | > 32 | > 32 | – |
| Cn1cc(NC(=O)c2ccc(C(=O)c3ccc(C(=O)Nc4cc(C(=O)NCCN5CCCCC5)n(C)c4)cc3)cc2)cc1C(=O)NCCN1CCCCC1 | 0.931 | 0.5 (≈ 0.68 µM) | 1 (≈ 1.36 µM) | Activity (Staphylococcus aureus [14]): inactive; MIC (Staphylococcus aureus [7]): 0.5 µg/mL (≈ 0.68 µM); MIC (Enterococcus): 4 µg/mL (≈ 5.44 µM); Activity (CHO): Not Active; Activity (Staphylococcus aureus [15]): inactive; Activity (Staphylococcus aureus [16]): inactive; Activity (Staphylococcus aureus [17]): inactive; Activity (Staphylococcus aureus [18]): Active; MIC (Escherichia coli): 16 µg/mL (≈ 21.8 µM); Activity (Staphylococcus aureus [19]): inactive |
| Cn1cc(NC(=O)c2ccc(C(=O)c3ccccc3)cc2)cc1C(=O)NCCN1CCCCC1 | 0.227 | – | – | – |
